Results published in PMC6139428 (Molecular Nutrition & Food Research, 2017).
“Also recorded” adds a separate entry of the source.

Tests used:
[1] = Nutrikinetics of isoflavone metabolites in serum after oral boiled soybean; assay type: in vivo, mice (C57BL/6); details: for serum concentration, CGJ‐treated compared with BS‐treated / bioavailability, CGJ‐treated compared to BS‐treated (unfermented soybean): OVX mice; for serum concentration, CGJ‐treated compared with BS‐treated: relative peak area; for concentration based on area‐under‐the‐curve analysis: all groups; for AUC, CGJ treatment versus BS treatment: sham group; for detection in pooled serum samples: pooled serum of sham and OVX groups after BS or CGJ, UPLC–QTOF‐MS; for bioavailability, CGJ‐treated compared to BS‐treated (unfermented soybean): abstract does not name the group; for AUC(0–24h), CGJ administered versus BS administered: OVX groups
[2] = test system: MC3T3‐E1 cells; experiment: Mineralization assay; assay type: cell-based; details: 21‐day incubation
Summary of the method: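 MC3T3‐E1 cells were differentiated with test compound and incubated 21 days. Cells were washed, fixed in 4% formalin and stained with 2% Alizarin Red S. Bound stain was solubilized in 10% […] in 10 mM sodium phosphate and absorbance read at 562 nm. Means ± SD, n = 3, three independent experiments, tested against the control group.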

[3] = test system: MC3T3‐E1 cells; experiment: Alkaline phosphatase; assay type: cell-based; details: for ALP activity: 0.1–0 5 μ M, 6 days differentiation; for osteoblastogenesis: abstract summary
Summary of the method: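 MC3T3‐E1 subclone 4 cells were kept in αMEM without L‐ascorbic acid and seeded at 2 × 10^4 cells/well. Differentiation was induced with 50 μg mL–1 L‐ascorbic acid and 10 mM β‐glycerophosphate plus test compound for 6 days. Cells were PBS‐washed and lysed in 0.2% Triton X‐100, and ALP was read with a pNPP kit. Means ± SD, n = 3, three independent experiments, tested against the control group.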

[4] = test system: RAW 264.7 cells; experiment: RANKL‐induced bone resorption activity; assay type: cell-based; details: abstract summary
Summary of the method: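 RAW 264.7 macrophages were grown in DMEM and seeded. Medium was replaced with RANKL‐containing differentiation medium plus test compound, then held 5 days without medium change. Bone resorption activity was measured with a commercial bone resorption assay kit. Means ± SD, n = 3, three independent experiments, tested against the control group.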

| Compound | serum concentration, CGJ‐treated compared with BS‐treated [1] | concentration based on area‐under‐the‐curve analysis [1] | ALP activity [3] | detection in pooled serum samples [1] | other results |
| --- | --- | --- | --- | --- | --- |
| O=C(O)c1ccc(O)cc1 [4‐hydroxybenzoic acid, 4‐Hydroxybenzoic acid] | higher in BS‐treated |  |  |  |  |
| O=C(O)/C=C/c1ccc(O)c(O)c1 [Caffeic acid] | higher in BS‐treated |  | stimulated ALP activity |  | mineralization, calcium deposition by ARS staining [2]: Extensive calcium deposition |
| O=c1c(-c2ccc(O)cc2)coc2cc(O)ccc12 [Daidzein] | significantly higher | high concentrations |  |  | AUC, CGJ treatment versus BS treatment [1]: significantly higher |
| O=c1c(-c2ccc(O)cc2)coc2cc(O[C@@H]3O[C@H](CO)[C@@H](O)[C@H](O)[C@H]3O)ccc12 [Daidzin] |  |  |  | not detected |  |
| O=c1c(-c2ccc(O)cc2)coc2cc(O)cc(O)c12 [Genistein] | higher concentrations; also recorded: significantly higher | high concentrations |  | detected | AUC(0–24h), CGJ administered versus BS administered [1]: significantly higher; bioavailability, CGJ‐treated compared to BS‐treated (unfermented soybean) [1]: enhances; AUC, CGJ treatment versus BS treatment [1]: significantly higher |
| O=c1c(-c2ccc(O)cc2)coc2cc(O[C@@H]3O[C@H](CO)[C@@H](O)[C@H](O)[C@H]3O)cc(O)c12 [Genistin] |  |  |  | not detected |  |
| COc1cc2c(=O)c(-c3ccc(O)cc3)coc2cc1O [Glycitein] |  |  |  | detected |  |

Continued, in another order:

| serum concentration, CGJ‐treated compared with BS‐treated [1] | concentration based on area‐under‐the‐curve analysis [1] | Compound | ALP activity [3] | detection in pooled serum samples [1] | other results |
| --- | --- | --- | --- | --- | --- |
| higher concentrations | high concentrations | O=C(O)[C@H]1O[C@@H](Oc2ccc3c(c2)OC[C@H](c2ccc(O)cc2)C3)[C@H](O)[C@@H](O)[C@@H]1O [Equol 7‐glucuronide] | stimulated ALP activity |  | bioavailability, CGJ‐treated compared to BS‐treated (unfermented soybean) [1]: enhances; also recorded: higher bioavailability; mineralization, calcium deposition by ARS staining [2]: Extensive calcium deposition; osteoblastogenesis [3]: promote osteoblastogenesis; osteoclast formation [4]: inhibit osteoclast formation |
| higher in BS‐treated |  | COc1ccc(-c2coc3cc(O)ccc3c2=O)cc1 [Formononetin] | stimulated ALP activity |  |  |
| higher concentrations | high concentrations | O=c1c(-c2ccc(OS(=O)(=O)O)cc2)coc2cc(O)cc(O)c12 [Genistein 4′‐sulfate] | stimulated ALP activity |  | AUC(0–24h), CGJ administered versus BS administered [1]: significantly higher; mineralization, calcium deposition by ARS staining [2]: Extensive calcium deposition; osteoblastogenesis [3]: promote osteoblastogenesis; osteoclast formation [4]: inhibit osteoclast formation |
| higher concentrations | high concentrations | Dihydrodaidzein sulfate |  |  |  |
| higher in BS‐treated |  | Methyl caffeic acid |  |  |  |
